# Assay results reported in ChEMBL document CHEMBL1165943, “Design and synthesis of new anticancer pyrimidines with multiple-kinase inhibitory effect” (Bioorg Med Chem, 2010).
# Legend:
# Type in all cases: functional
# K562 = experiment: Cytotoxicity against human K562 cells assessed as cell growth at 10 uM; conditions: Homo sapiens, K562; read-out: Activity
# Procedure, shortened: (§1)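 Single-dose screen at 10 μM across the 60-cell-line panel. Cells grown in RPMI 1640 with 5% FBS and 2 mM L-glutamine, seeded at 5,000–40,000 cells/well according to doubling time, and treated 24 h later. Exposure lasted 48 h at 37 °C, 5% CO₂. Adherent cells were fixed with cold TCA, suspension cells were fixed settled, and both were stained with SRB and read at 515 nm. Growth % was recorded, with inhibition % = 100 − growth %.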
# MOLT-4 = experiment: Cytotoxicity against human MOLT4 cells assessed as cell growth at 10 uM; conditions: Homo sapiens, MOLT-4; read-out: Activity; procedure, shortened: as §1
# SR = experiment: Cytotoxicity against human SR cells assessed as cell growth at 10 uM; conditions: Homo sapiens, SR; read-out: Activity; procedure, shortened: as §1
# EKVX = experiment: Cytotoxicity against human EKVX cells assessed as cell growth at 10 uM; conditions: Homo sapiens, EKVX; read-out: Activity
# Procedure, shortened: (§2)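 Single-concentration screen at 10 μM across the 60-cell-line panel (nine tissue types); growth percentage recorded per cell line, with inhibition taken as 100 minus growth percentage.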
# HOP-62 = experiment: Cytotoxicity against human HOP62 cells assessed as cell growth at 10 uM; conditions: Homo sapiens, HOP-62; read-out: Activity; procedure, shortened: as §2
# NCI-H226 = experiment: Cytotoxicity against human NCI-H226 cells assessed as cell growth at 10 uM; conditions: Homo sapiens, NCI-H226; read-out: Activity; procedure, shortened: as §1
# NCI-H23 = experiment: Cytotoxicity against human NCI-H23 cells assessed as cell growth at 10 uM; conditions: Homo sapiens, NCI-H23; read-out: Activity; procedure, shortened: as §1
# NCI-H522 = experiment: Cytotoxicity against human NCI-H522 cells assessed as cell growth at 10 uM; conditions: Homo sapiens, NCI-H522; read-out: Activity; procedure, shortened: as §1
# COLO 205 = experiment: Cytotoxicity against human COLO205 cells assessed as cell growth at 10 uM; conditions: Homo sapiens, COLO 205; read-out: Activity; procedure, shortened: as §2
# HCC 2998 = experiment: Cytotoxicity against human HCC2998 cells assessed as cell growth at 10 uM; conditions: Homo sapiens, HCC 2998; read-out: Activity; procedure, shortened: as §2
# HCT-116 = experiment: Cytotoxicity against human HCT116 cells assessed as cell growth at 10 uM; conditions: Homo sapiens, HCT-116; read-out: Activity; procedure, shortened: as §2
# HCT-15 = experiment: Cytotoxicity against human HCT15 cells assessed as cell growth at 10 uM; conditions: Homo sapiens, HCT-15; read-out: Activity; procedure, shortened: as §2
# HT-29 = experiment: Cytotoxicity against human HT-29 cells assessed as cell growth at 10 uM; conditions: Homo sapiens, HT-29; read-out: Activity; procedure, shortened: as §2
# SW-620 = experiment: Cytotoxicity against human SW620 cells assessed as cell growth at 10 uM; conditions: Homo sapiens, SW-620; read-out: Activity; procedure, shortened: as §1
# SF-268 = experiment: Cytotoxicity against human SF268 cells assessed as cell growth at 10 uM; conditions: Homo sapiens, SF-268; read-out: Activity; procedure, shortened: as §1
# SF-295 = experiment: Cytotoxicity against human SF295 cells assessed as cell growth at 10 uM; conditions: Homo sapiens, SF-295; read-out: Activity; procedure, shortened: as §1
# SF-539 = experiment: Cytotoxicity against human SF539 cells assessed as cell growth at 10 uM; conditions: Homo sapiens, SF-539; read-out: Activity; procedure, shortened: as §1
# SNB-75 = experiment: Cytotoxicity against human SNB75 cells assessed as cell growth at 10 uM; conditions: Homo sapiens, SNB-75; read-out: Activity; procedure, shortened: as §1
# U-251 = experiment: Cytotoxicity against human U251 cells assessed as cell growth at 10 uM; conditions: Homo sapiens, U-251; read-out: Activity; procedure, shortened: as §1
# LOX IMVI = experiment: Cytotoxicity against human LOXIMVI cells assessed as cell growth at 10 uM; conditions: Homo sapiens, LOX IMVI; read-out: Activity; procedure, shortened: as §1
# Malme-3M = experiment: Cytotoxicity against human MALME-3M cells assessed as cell growth at 10 uM; conditions: Homo sapiens, Malme-3M; read-out: Activity; procedure, shortened: as §1
# SK-MEL-28 = experiment: Cytotoxicity against human SK-MEL-28 cells assessed as cell growth at 10 uM; conditions: Homo sapiens, SK-MEL-28; read-out: Activity; procedure, shortened: as §1
# UACC-257 = experiment: Cytotoxicity against human UACC257 cells assessed as cell growth at 10 uM; conditions: Homo sapiens, UACC-257; read-out: Activity; procedure, shortened: as §1
# OVCAR-3 = experiment: Cytotoxicity against human OVCAR-3 cells assessed as cell growth at 10 uM; conditions: Homo sapiens, OVCAR-3; read-out: Activity; procedure, shortened: as §1
# OVCAR-4 = experiment: Cytotoxicity against human OVCAR4 cells assessed as cell growth at 10 uM; conditions: Homo sapiens, OVCAR-4; read-out: Activity; procedure, shortened: as §1
# OVCAR-8 = experiment: Cytotoxicity against human OVCAR8 cells assessed as cell growth at 10 uM; conditions: Homo sapiens, OVCAR-8; read-out: Activity; procedure, shortened: as §1
# NCI/ADR-RES = experiment: Cytotoxicity against human NCI/ADR-RES cells assessed as cell growth at 10 uM; conditions: Homo sapiens, NCI/ADR-RES; read-out: Activity; procedure, shortened: as §1
# SK-OV-3 = experiment: Cytotoxicity against human SKOV3 cells assessed as cell growth at 10 uM; conditions: Homo sapiens, SK-OV-3; read-out: Activity; procedure, shortened: as §1
# ACHN = experiment: Cytotoxicity against human ACHN cells assessed as cell growth at 10 uM; conditions: Homo sapiens, ACHN; read-out: Activity; procedure, shortened: as §2
# CAKI-1 = experiment: Cytotoxicity against human Caki1 cells assessed as cell growth at 10 uM; conditions: Homo sapiens, CAKI-1; read-out: Activity; procedure, shortened: as §2
# TK-10 = experiment: Cytotoxicity against human TK10 cells assessed as cell growth at 10 uM; conditions: Homo sapiens, TK-10; read-out: Activity; procedure, shortened: as §1
# UO-31 = experiment: Cytotoxicity against human UO31 cells assessed as cell growth at 10 uM; conditions: Homo sapiens, UO-31; read-out: Activity; procedure, shortened: as §1
# PC-3 = experiment: Cytotoxicity against human PC3 cells assessed as cell growth at 10 uM; conditions: Homo sapiens, PC-3; read-out: Activity; procedure, shortened: as §1
# DU-145 = experiment: Cytotoxicity against human DU145 cells assessed as cell growth at 10 uM; conditions: Homo sapiens, DU-145; read-out: Activity; procedure, shortened: as §2
# MCF7 = experiment: Cytotoxicity against human MCF7 cells assessed as cell growth at 10 uM; conditions: Homo sapiens, MCF7; read-out: Activity; procedure, shortened: as §1
# MDA-MB-231 = experiment: Cytotoxicity against human MDA-MB-231 cells assessed as cell growth at 10 uM; conditions: Homo sapiens, MDA-MB-231; read-out: Activity; procedure, shortened: as §1
# BT-549 = experiment: Cytotoxicity against human BT549 cells assessed as cell growth at 10 uM; conditions: Homo sapiens, BT-549; read-out: Activity; procedure, shortened: as §2
# MDA-MB-468 = experiment: Cytotoxicity against human MDA-MB-468 cells assessed as cell growth at 10 uM; conditions: Homo sapiens, MDA-MB-468; read-out: Activity; procedure, shortened: as §1
# [1] = Growth inhibition of human NCI60 cells at 10 uM after 48 hrs by sulforhodamine B assay relative to control; conditions: Homo sapiens, NCI60, 48 h; read-out: GI
# Procedure, shortened: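 Single 10 µM dose across the 60-line panel for 48 h, with the same culture, TCA fixation and SRB 515 nm read-out. Inhibition % = 100 − growth %, given as the mean over the 60 cell lines.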
SMILES,growth at 10 µM (K562) [%],growth at 10 µM (MOLT-4) [%],growth at 10 µM (SR) [%],growth at 10 µM (EKVX) [%],growth at 10 µM (HOP-62) [%],growth at 10 µM (NCI-H226) [%],growth at 10 µM (NCI-H23) [%],growth at 10 µM (NCI-H522) [%],growth at 10 µM (COLO 205) [%],growth at 10 µM (HCC 2998) [%],growth at 10 µM (HCT-116) [%],growth at 10 µM (HCT-15) [%],growth at 10 µM (HT-29) [%],growth at 10 µM (SW-620) [%],growth at 10 µM (SF-268) [%],growth at 10 µM (SF-295) [%],growth at 10 µM (SF-539) [%],growth at 10 µM (SNB-75) [%],growth at 10 µM (U-251) [%],growth at 10 µM (LOX IMVI) [%],further results
CC(=O)Nc1cccc(-c2ccc(-c3ccnc(NC(=O)Nc4cc(C(F)(F)F)cc(C(F)(F)F)c4)n3)cn2)c1.Cl,34.8,53.3,68,69.2,-3.2,59.8,-6.37,8.5,53.5,70.7,50.5,60.3,9.2,85.2,83.6,49,75.6,87.2,-25.4,49.4,growth at 10 µM (Malme-3M): 52.3%; growth at 10 µM (SK-MEL-28): -37.6%; growth at 10 µM (UACC-257): 50.5%; growth at 10 µM (OVCAR-3): 67.8%; growth at 10 µM (OVCAR-4): 7.08%; growth at 10 µM (OVCAR-8): 27.9%; growth at 10 µM (NCI/ADR-RES): 45.5%; growth at 10 µM (SK-OV-3): 83.1%; growth at 10 µM (ACHN): 60.5%; growth at 10 µM (CAKI-1): 50.9%; growth at 10 µM (TK-10): 76%; growth at 10 µM (UO-31): 54.7%; growth at 10 µM (PC-3): 56.2%; growth at 10 µM (DU-145): 89.2%; growth at 10 µM (MCF7): 7.95%; growth at 10 µM (MDA-MB-231): 65.5%; growth at 10 µM (BT-549): 47.3%; growth at 10 µM (MDA-MB-468): -30.3%; inhibition of growth at 10 µM [1]: 50.9%
CC(=O)c1ccc(-c2ccc(-c3ccnc(Nc4cc(C(F)(F)F)cc(C(F)(F)F)c4)n3)cn2)cc1,98.5,91,96.5,113,112,100,96.5,102,110,104,92.9,110,105,109,106,110,89.7,78.3,101,97.8,growth at 10 µM (Malme-3M): 124%; growth at 10 µM (SK-MEL-28): 95.8%; growth at 10 µM (UACC-257): 102%; growth at 10 µM (OVCAR-3): 119%; growth at 10 µM (OVCAR-4): 94.6%; growth at 10 µM (OVCAR-8): 96.7%; growth at 10 µM (NCI/ADR-RES): 103%; growth at 10 µM (SK-OV-3): 93.5%; growth at 10 µM (ACHN): 103%; growth at 10 µM (CAKI-1): 97.4%; growth at 10 µM (TK-10): 106%; growth at 10 µM (UO-31): 79.3%; growth at 10 µM (PC-3): 89.8%; growth at 10 µM (DU-145): 114%; growth at 10 µM (MCF7): 90.8%; growth at 10 µM (MDA-MB-231): 98.2%; growth at 10 µM (BT-549): 99.8%; growth at 10 µM (MDA-MB-468): 106%; inhibition of growth at 10 µM [1]: -2.21%
